In brackets after ≈: the same amount, converted by molar mass. Activity calls are given as the source filed them. No cut-off for these calls is given here.
What was measured:
HL-60 [1] = test: Cytotoxicity against human HL60 cells assessed as reduction in cell viability after 72 hrs by alamar blue assay; assay type: functional, cell-based; details: HL-60, 72 h
Outline: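 HL-60 at 300,000 cells/ml treated in triplicate with compound or vehicle (0.1% v/v DMSO) for 72 h. Cells then incubated in 10% (v/v) AlamarBlue and fluorescence read at excitation 544 nm, emission 590 nm. IC50 is the mean of at least three separate determinations.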

GISTT1 = test: Cytotoxicity against human GISTT1 cells assessed as reduction in cell viability at 1 uM after 48 hrs by alamar blue assay; assay type: functional, cell-based
Outline: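 GIST-T1 seeded at 4000 cells/well, exposed to 1 or 10 μM for 48 h; viability read by AlamarBlue.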

HL-60 [2] = test: Cell cycle arrest in human HL60 cells assessed as accumulation of cells at G2/M phase at 10 uM after 24 hrs by propidium iodide staining-based flow cytometric analysis; assay type: functional
Outline: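 HL-60 exposed to 10 μM for 24 h, vehicle 0.1% DMSO. Cells plated at 2×10^5 cells/mL, stained in PBS with 0.1% sodium citrate, 0.1% NP40 and propidium iodide for 30 min at room temperature in the dark. DNA content by flow cytometry; G2/M fraction reported.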

Tubulin (Homo sapiens) [3] = biological target: T1, Tubulin (Homo sapiens) (UniProt P68371+Q9H4B7+P0DPH7+P68366+Q13509+Q71U36+P04350+Q3ZCM7+P07437+P68363+Q9BQE3+Q6PEY2+Q13885+Q9BVA1+Q9BUF5); test: Inhibition of tubulin (unknown origin) polymerization at 27.5 uM measured over 70 mins by turbidity method; assay type: protein-complex assay
Outline: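 Tubulin at 25 µM in GAB buffer (10 mM sodium phosphate, 30% glycerol, 1 mM EGTA, 6 mM MgCl2, 1 mM GTP, pH 6.7) with 27.5 µM compound or DMSO vehicle. Turbidity is read at 355 nm for 70 min at 37 °C. Data are normalized to the initial stable absorbance plateau to correct for compound absorbance.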

[4] = Apparent solubility of compound in sodium phosphate buffer at 15 uM after 20 mins; assay type: physicochemical
A2780 = test: Cytotoxicity against human A2780 cells after 48 hrs by MTT assay; assay type: functional, cell-based; details: A2780, 48 h
Outline: (§1)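 Cells seeded at 12,000 to 17,000 per well depending on line, incubated overnight, then given serial dilutions of ligand for 48 h. MTT at 2.5 mg/mL added for 4 h at 37 °C, formazan solubilized overnight (10% SDS, 45% dimethylformamide, pH 5.5), absorbance read at 595/690 nm. IC50 from log-dose response curves; mean ± SE of three independent assays.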

[5] = Cytotoxicity against human A2780AD cells after 48 hrs by MTT assay; assay type: functional, cell-based; outline: as §1
[6] = Ratio of IC50 for human A2780AD cells to IC50 for human A2780 cells; assay type: functional
Outline: (§2)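 Relative resistance: IC50 in the P-gp overexpressing resistant line divided by IC50 in the parental line. Both IC50s came from the 48 h MTT assay (serial dilutions, absorbance at 595/690 nm, log-dose response curves, three independent assays).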

NIH3T3 [7] = test: Cytotoxicity against mouse NIH/3T3 cells after 48 hrs by MTT assay; assay type: cell-based; details: NIH3T3, 48 h; outline: as §1
NIH3T3 [8] = test: Cytotoxicity against mouse NIH/3T3 cells harboring MDR G185 after 48 hrs by MTT assay; assay type: functional, cell-based; details: NIH3T3, 48 h; outline: as §1
[9] = Ratio of IC50 for mouse NIH/3T3 cells harboring MDR G185 to IC50 for mouse NIH/3T3 cells; outline: as §2
A549 = test: Cytotoxicity against human A549 cells assessed as reduction in cell survival at 0.1 to 10 uM after 18 hrs by MTT assay; assay type: functional, cell-based
Outline: (§3)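 Seeded at 2,500 cells/well in medium with 10% serum. After adhesion, exposed to 0.1, 1 and 10 μM in medium with 5% serum for 18 h. Medium then replaced with fresh medium containing 1.2 mM MTT for 4 h; formazan dissolved in DMSO, absorbance at 540 nm. Results given as % of basal response.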

B16-F10 = test: Cytotoxicity against mouse B16F10 cells assessed as reduction in cell survival at 0.1 to 10 uM after 18 hrs by MTT assay; assay type: functional, cell-based; outline: as §3
PC-9 [10] = test: Cytotoxicity against human PC9 cells assessed as reduction in cell survival at 0.1 to 10 uM after 18 hrs by MTT assay; assay type: functional, cell-based; outline: as §3
HCC827 [11] = test: Cytotoxicity against human HCC827 cells assessed as reduction in cell survival at 0.1 to 10 uM after 18 hrs by MTT assay; assay type: functional, cell-based; outline: as §3
HCC827 [12] = test: Cytotoxicity against human HCC827 cells assessed as reduction in cell survival at 0.1 to 10 uM after 50 to 60 hrs by MTT assay; assay type: functional, cell-based
NB-4 [13] = test: Cell cycle arrest in human NB4 cells assessed as accumulation of cells at G1 phase after 24 hrs by propidium iodide staining-based flow cytometric analysis; assay type: functional
Outline: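 NB4 cultured at 37 °C, 5% CO2 in RPMI-1640 with 10% heat-inactivated FBS. Treated at 50 and 100 nM, 1 and 10 μM for 24 h. Cells fixed/permeabilized in 70% ethanol overnight at 4 °C, then given RNase and 20 μg/ml PI for 30 min. Doublets excluded, 20,000 events per sample; cell-cycle phase distribution analysed.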

NB-4 [14] = test: Induction of differentiation in human NB4 cells at 500 nM after 24 hrs in presence of ATRA by CD11c staining-based flow cytometric analysis; assay type: functional, cell-based
Outline: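 NB4 exposed to 0.5 μM compound together with 1 μM ATRA for 24 h. Cells stained with PE-conjugated CD11c (mouse IgG1-PE control) for 1 h at 4 °C in the dark, washed, resuspended in PBS with propidium iodide (0.25 μg/mL), then analysed by flow cytometry. Biological triplicates, mean ± S.E.M.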

Tubulin (Homo sapiens) [15] = biological target: T1, Tubulin (Homo sapiens); test: Displacement of podophyllotoxin from tubulin (unknown origin) by ultracentrifugation method; assay type: protein-complex assay
B16-F1 = test: Cytotoxicity against mouse B16-F1 cells assessed as reduction in cell survival at 0.1 to 10 uM after 18 hrs by MTT assay; assay type: functional, cell-based; outline: as §3
Tubulin (Homo sapiens) [16] = biological target: T1, Tubulin (Homo sapiens); test: Binding affinity to tubulin (unknown origin) by analytical ultracentrifugation
PC-9 [17] = test: Induction of apoptosis in human PC9 cells assessed as increase in caspase-3 expression at 10 uM after 18 hrs by Western blot analysis; assay type: functional, cell-based
Outline: (§4)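 PC9 and HCC827 maintained in DMEM with 10% FBS, then exposed to 10 μM compound for 18 h in 5% serum. Caspase 3 activation and cell cycle proteins examined by western blot.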

PC-9 [18] = test: Induction of apoptosis in human PC9 cells assessed as increase in p21 expression at 10 uM after 18 hrs by Western blot analysis; assay type: functional, cell-based; outline: as §4
PC-9 [19] = test: Induction of apoptosis in human PC9 cells assessed as reduction in cyclin D1 expression at 10 uM after 18 hrs by Western blot analysis; assay type: functional, cell-based; outline: as §4
HCC827 [20] = test: Induction of apoptosis in human HCC827 cells assessed as increase in caspase-3 expression at 10 uM after 18 hrs by Western blot analysis; assay type: functional, cell-based; outline: as §4
HCC827 [21] = test: Induction of apoptosis in human HCC827 cells assessed as increase in p21 expression at 10 uM after 18 hrs by Western blot analysis; assay type: functional, cell-based; outline: as §4
HCC827 [22] = test: Induction of apoptosis in human HCC827 cells assessed as reduction in cyclin D1 expression at 10 uM after 18 hrs by Western blot analysis; assay type: functional, cell-based; outline: as §4
SCC-4 [23] = test: Cytotoxicity against human SCC4 cells after 48 hrs by MTT assay; assay type: functional, cell-based; details: SCC-4, 48 h
Outline: (§5)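 Cells (NCI-H929 in RPMI-1640 GlutaMAX; SCC4 in DMEM GlutaMAX; 10% FBS, 37 °C, 5% CO2) treated with increasing concentrations for 48 h. IC50 is the mean of three independent experiments.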

NCI-H929 [24] = test: Cytotoxicity against human NCI-H929 cells after 48 hrs by MTT assay; assay type: functional, cell-based; details: NCI-H929, 48 h; outline: as §5
Ca9-22 [25] = test: Cytotoxicity against human Ca9-22 cells after 24 hrs by MTT assay; assay type: functional, cell-based; details: Ca9-22, 24 h
Ca9-22 [26] = test: Cytotoxicity against human Ca9-22 cells after 48 hrs by MTT assay; assay type: functional, cell-based; details: Ca9-22, 48 h
Ca9-22 [27] = test: Cytotoxicity against human Ca9-22 cells after 72 hrs by MTT assay; assay type: functional, cell-based; details: Ca9-22, 72 h
NCI-H929 [28] = test: Induction of apoptosis in human NCI-H929 cells at 500 nM after 48 hrs by Annexin V/propidium iodide staining-based flow cytometric analysis relative to control; assay type: functional
Outline: (§6)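 Seeding density: NCI-H929 and Ca9.22 at 30×10^4 cells/mL, SCC4 at 15×10^4 cells/mL. Cells exposed 48 h to compound (500 nM; 50 μM in SCC4 for one compound) or vehicle (1% EtOH v/v). Annexin V/PI staining, flow cytometry, 10,000 cells gated on vehicle-treated cells. Three independent experiments, mean ± S.E.M, T-test.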

SCC-4 [29] = test: Induction of apoptosis in human SCC4 cells at 500 nM after 48 hrs by Annexin V/propidium iodide staining-based flow cytometric analysis relative to control; assay type: functional; outline: as §6
HL-60 [30] = test: Induction of autophagy in human HL60 cells assessed as increase in LC3B-2 levels at 10 uM after 105 mins in presence of lysosomal inhibitor chloroquine by immunoblot analysis; assay type: functional, cell-based
Outline: (§7)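 HL-60 in serum-supplemented RPMI 1640, or starved in Earle's Balanced Salts for 15 min beforehand, then treated with 10 μM compound with or without 40 μM chloroquine for 1 h 45 min or 16 h. LC3B-II measured by immunoblot, densitometry normalized to actin, three independent experiments, Student's T-test.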

HL-60 [31] = test: Induction of autophagy in serum starved human HL60 cells assessed as increase in LC3B-2 levels at 10 uM after 105 mins by immunoblot analysis; assay type: functional, cell-based; outline: as §7
[32] = Solubility of compound in pH 3 aqueous solution after 12 hrs by HPLC analysis; assay type: physicochemical
[33] = Solubility of compound in pH 7.4 aqueous solution after 12 hrs by HPLC analysis; assay type: physicochemical
Outline: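 Water solubility at pH 7.4 measured by HPLC analysis.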

Row | Structure (SMILES) | Activity (HL-60 [2]) | inhibition (Tubulin (Homo sapiens) [3]) | solubility at 20 min, 15 µM [4] [µM] | IC50 (A2780) [µM] | IC50 [5] [µM] | Ratio IC50 [6] | IC50 (NIH3T3 [7]) [µM] | IC50 (NIH3T3 [8]) [µM] | Ratio IC50 [9] | Activity (A549) | Activity (B16-F10) | Activity (PC-9 [10]) | Activity (HCC827 [11]) | Activity (HCC827 [12]) | Activity (NB-4 [13]) | Activity (B16-F1) | Kb (Tubulin (Homo sapiens) [16]) [×10⁷ /M] | other results
1 | CC(=O)OC1=C(c2cccc3cccnc23)Oc2cc3ccccc3cc2-n2cccc21 | Active | Active | 0.36 (≈ 0.151 µg/mL) | 0.076 | 0.079 | 1.03 | 0.034 | 0.068 | 2 | Active | Active | Active | Active | inactive | Dose-dependent effect | Active | 115 | IC50 (HL-60 [1]): 0.263 µM; Activity (GISTT1): Active; Activity (NB-4 [14]): Active; inhibition (Tubulin (Homo sapiens) [15]): Active
2 | CC(=O)OC1=C(c2cccc3ccccc23)Oc2cc3ccccc3cc2-n2cccc21 | Active | Active | 0.62 (≈ 0.259 µg/mL) | 0.249 | 0.24 | 0.96 | 0.126 | 0.306 | 2.42 | Active | Active | Active | Active | inactive | Dose-dependent effect | Active | 4.4 | Activity (PC-9 [17]): Active; Activity (PC-9 [18]): Active; Activity (PC-9 [19]): Active; Activity (HCC827 [20]): Active; Activity (HCC827 [21]): Active; Activity (HCC827 [22]): Active; IC50 (SCC-4 [23]): 0.16 µM; IC50 (NCI-H929 [24]): 0.376 µM; IC50 (Ca9-22 [25]): 0.21 µM; IC50 (Ca9-22 [26]): 0.17 µM; IC50 (Ca9-22 [27]): 0.083 µM; Activity (NCI-H929 [28]): >40%; Activity (SCC-4 [29]): >40%; Activity (HL-60 [30]): Active; Activity (HL-60 [31]): Active; solubility at 12 h [32]: 29.4 µM (≈ 12.3 µg/mL); solubility at 12 h [33]: 26 µM (≈ 10.9 µg/mL)
